NR2E3 ag-1 – NR2E3 (human) agonism | inhibition of corepressor binding, % at 4.78 µM | hit rate 0.12% among 320,000 | GST-NR2E3/biotin-RetCOR TR-FRET, 1536-well | AID 2300 | Q9Y5X4;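 active means percent inhibition above the cutoff of mean plus 3 SD of all tested compounds, set per screening campaign, cut at about 20% in these data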
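Test system: GST-NR2E3 and biotin-RetCOR proteins | Quantity: 1.35 nM GST-tagged NR2E3 final | Medium: Tris pH 7.5 | Also added: 7 nM biotin-RetCOR | Dosing: Compound at 4.8 µM, single dose | Timing: 5 h at 4 °C | Detection: Time-resolved FRET | Read-out basis: Percent inhibition | Benchmarks: Biotin wells as high control, 0.6% DMSO wells as low control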
PG9 binder – PG9 antibody binding by small molecule; TR-FRET gp120-PG9 antibody binding; inhibition, % at 6.7 µM; hit rate 0.43% among 360,000; AID 624416; in the data active means inhibition above about 8.5%
NR2E3 ag-2 – activates human NR2E3 receptor; CHO-S Gal4-NCOR/VP16-NR2E3 two-hybrid, luciferase; inhibition of corepressor binding, % at 3.98 µM; hit rate 0.35% among 360,000;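 active means inhibition above the mean of all tested compounds plus 3 SD, cut at about 70% in these data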;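 further: higher means lower luciferase signal from less NR2E3 corepressor binding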
Neddylation inh – inhibitors of human cullin neddylation | hit rate 0.58% among 360,000 | P61081+Q13564 | calls only at 25 µM | TR-FRET cullin neddylation, biochemical; in the data active means inhibition above about 36%
NR1D1 modulator – Rev-erb alpha (human) modulation; Rev-erbα–FITC-DNA binding, fluorescence polarization, 90 min; activity, % at 10 µM; hit rate 0.79% among 370,000;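 active means activity above about 14%, limit read from the data; passing the limit was not always enough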
Target sequence (P20393 whole entry, looked up): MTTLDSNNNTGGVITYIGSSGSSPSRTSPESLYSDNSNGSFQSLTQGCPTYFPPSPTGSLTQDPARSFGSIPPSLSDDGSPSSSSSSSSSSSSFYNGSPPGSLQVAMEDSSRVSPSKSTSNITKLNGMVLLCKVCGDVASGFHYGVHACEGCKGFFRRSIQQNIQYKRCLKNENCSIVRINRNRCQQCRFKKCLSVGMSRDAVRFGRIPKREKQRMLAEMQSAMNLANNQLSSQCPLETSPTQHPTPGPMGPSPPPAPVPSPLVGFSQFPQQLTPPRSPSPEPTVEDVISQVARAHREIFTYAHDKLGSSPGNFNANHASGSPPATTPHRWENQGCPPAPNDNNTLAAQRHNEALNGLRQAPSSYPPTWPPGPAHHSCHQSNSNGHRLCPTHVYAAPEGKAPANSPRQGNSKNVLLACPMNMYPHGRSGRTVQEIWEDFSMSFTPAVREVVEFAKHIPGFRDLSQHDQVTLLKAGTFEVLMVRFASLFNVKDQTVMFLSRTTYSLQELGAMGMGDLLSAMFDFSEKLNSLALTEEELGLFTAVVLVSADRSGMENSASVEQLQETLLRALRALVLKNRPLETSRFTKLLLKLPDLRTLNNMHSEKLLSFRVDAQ
NR2E3 ag conf – confirmation of human NR2E3 agonists. AID 624378. CHO-S mammalian two-hybrid NR2E3-NCOR, luciferase luminescence. inhibition, % at 3.98 µM. shares compounds with NR2E3 ag-2. hit rate 51% among 2,300;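 active means average inhibition above a cutoff equal to the mean inhibition of all tested compounds plus one SD, cut at about 70% in these data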
VP16 counter – GAL4-VP16 reporter inhibition in NR2E3 agonist counterscreen; shares compounds with NR2E3 ag-2; CHO-S GAL4-VP16 luciferase reporter, luminescence; inhibition, % at 3.98 µM; hit rate 29% among 2,300; AID 624379;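 active means mean inhibition above a cutoff equal to the average over all tested compounds plus one standard deviation, cut at about 70% in these data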;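 further: luciferase from a UAS reporter driven by GAL4-VP16 transactivation; higher means less reporter light so more repression of VP16 activity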
Each line names hits and unclear results; the compound was inactive in the other large screens (follow-up assays come after a bar, where shown). A selection: hits, their analogues and other compounds. The true share with any hit is near 2%.

COc1ccc(C2CCc3cc4c(cc3C2=NO)OCO4)cc1OC (centres undefined)	none (no result: NR2E3 ag-1) | NR2E3 ag conf inactive | VP16 counter inactive
O=C(O)CC/C(=C/c1cccc(NC(=O)c2ccccc2Cl)c1)c1nc2ccccc2s1	none (no result: NR2E3 ag-1)
C#C[C@]1(O)CCC2C3CCC4=Cc5oncc5C[C@]4(C)C3CC[C@@]21C (some centres undefined)	none (no result: NR2E3 ag-1, PG9 binder, NR2E3 ag-2, Neddylation inh)
CC1(C)CC2CC(C)(CN2C(=O)c2cc(-c3ccc(F)cc3)on2)C1 (centres undefined)	none
CCc1ccc(-c2nc(CSCC(=O)NCc3ccco3)c(C)o2)cc1	NR2E3 ag-2 101 (no result: NR2E3 ag-1) | NR2E3 ag conf 96 | VP16 counter 96
CCCOc1ccc(Cn2cnc3ccccc32)cc1	none | NR2E3 ag conf 78 | VP16 counter inactive
CC(=O)c1cn(CCOc2ccccc2C)c2ccccc12	NR2E3 ag-2 70 | NR2E3 ag conf 94 | VP16 counter 79
COc1ccccc1NC(=O)Cc1nn(C)c(=O)c2ccccc12	NR2E3 ag-2 74 (no result: PG9 binder, NR1D1 modulator) | NR2E3 ag conf 73 | VP16 counter inactive
COCCn1c(C)cc(C2=NNC(=Nc3ccccc3F)SC2)c1C	NR2E3 ag-2 88.0 | NR2E3 ag conf inactive | VP16 counter inactive
O=C(c1cc(COc2cccc3cnccc23)on1)N1CCCC(CCCO)C1 (centres undefined)	NR2E3 ag-2 110, Neddylation inh active | NR2E3 ag conf 99 | VP16 counter 93
O=S(=O)(c1cccs1)N1CCCc2nc(-c3ccccc3)ccc21	none (no result: NR2E3 ag-1, NR2E3 ag-2, Neddylation inh)
O=c1c(Sc2ccccc2)c(C(F)(F)F)[nH]n1-c1ccccc1	none | NR2E3 ag conf 97 | VP16 counter 74
Cc1ccccc1-n1c(SCC(=O)Nc2ccccc2Cl)nc2n[nH]c(C)c2c1=N	none
[N-]=[N+]=NC[C@H](Cc1ccccc1)N1CCN(Cc2ccccc2)CCC1=O	none
O=C1NC(=O)/C(=C/c2ccccc2OCc2ccccc2)S1	none | NR2E3 ag conf inactive | VP16 counter inactive
CC(C)c1cc(=O)n2c(nc3ccccc32)[nH]1	none
O=C(CNC(=O)c1cc(=O)[nH]c2ccc(S(=O)(=O)N3CCOCC3)cc12)Nc1ccc(F)c(F)c1	none (no result: NR2E3 ag-1)
O=C(C(=O)N1CCC(c2ccccc2)CC1)c1ccc(F)c(F)c1	none (no result: NR2E3 ag-1, NR2E3 ag-2)
COC(=O)[C@]1(CNS(=O)(=O)C2CC2)CC(=O)N(C)[C@@H]1c1ccccc1	none (no result: NR2E3 ag-1, PG9 binder, NR2E3 ag-2, Neddylation inh)
Cc1ccc(Nc2nc3ccccc3n3nnnc23)cc1	none (not shown: Neddylation inh)
CC(C)(C)c1ccc(OCCCC(=O)Nc2nnc(C3CC3)s2)cc1	none (no result: NR2E3 ag-1)
COC(CNC(=O)CSCc1nc(-c2ccc(SC)cc2)oc1C)OC	none | NR2E3 ag conf 78 | VP16 counter inactive
CCN1C(=S)N[C@@H](c2cccs2)C(C(=O)OC)=C1C	none
Cc1ccc(NC(=O)c2ccccc2NS(=O)(=O)c2ccc(Cl)s2)cc1	NR2E3 ag-2 95 | NR2E3 ag conf 97 | VP16 counter 79
CCC(=O)Nc1nnc(-c2cccs2)s1	none
COc1cccc(C=NNC(=S)NC2CC3CCC2C3)c1O (centres undefined)	none (no result: NR2E3 ag-1, NR2E3 ag-2, Neddylation inh)
CCOC(=O)c1c2c(n(-c3ccc(OC)cc3)c1C)C(=O)C(=O)c1ccccc1-2	none (no result: NR2E3 ag-1, PG9 binder, NR1D1 modulator) | NR2E3 ag conf inactive | VP16 counter inactive
CCC(C(=O)NCCC(C)C)n1ccc2cc(S(=O)(=O)N3CCCCC3)ccc21 (centres undefined)	none (no result: PG9 binder, NR1D1 modulator) | NR2E3 ag conf inactive | VP16 counter inactive
CC(=O)NC(c1cccs1)c1cc([N+](=O)[O-])c2cccnc2c1O (centres undefined)	NR2E3 ag-2 81 | NR2E3 ag conf 98 | VP16 counter inactive
NS(=O)(=O)c1ccc(CCNc2nn3c(-c4ccc(F)c(Cl)c4)cnc3s2)cc1	none (no result: NR2E3 ag-1) | NR2E3 ag conf inactive | VP16 counter inactive
CCN(C1CCCCC1)S(=O)(=O)c1ccc(S(=O)(=O)NCc2ccncc2)cc1	NR2E3 ag-2 91 | NR2E3 ag conf 88 | VP16 counter 74

Screening data (PubChem BioAssay)
